Compound activity: PubChem, The Scripps Research Institute Molecular Screening Center
GPR7 antagonist: human neuropeptides B/W receptor 1 antagonism; P48145; GPR7-expressing cells, fluorescence antagonist assay; inhibition, % at 4.4 µM; 290,000 compounds, 1.1% hits; AID 1861; in the data active = inhibition above about 16%, passing the limit was not always enough;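 note: cells stimulated with the agonist NPW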
Target sequence (P48145 whole entry, looked up): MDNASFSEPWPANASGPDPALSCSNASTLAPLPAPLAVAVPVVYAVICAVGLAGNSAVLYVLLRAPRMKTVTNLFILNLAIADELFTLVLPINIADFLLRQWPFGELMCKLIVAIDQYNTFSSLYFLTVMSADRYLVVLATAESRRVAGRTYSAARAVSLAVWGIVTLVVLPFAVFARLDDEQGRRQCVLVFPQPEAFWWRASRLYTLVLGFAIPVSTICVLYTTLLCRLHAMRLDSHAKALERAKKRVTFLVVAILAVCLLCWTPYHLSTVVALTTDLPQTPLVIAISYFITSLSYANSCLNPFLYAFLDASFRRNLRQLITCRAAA
CHO parental Ca: signal in parental CHO cells, OX1R antagonist counter-screen. AID 463079. inhibition, % at 5.6 µM. 330,000 compounds, 0.63% hits. parental CHO-K1, ATP-induced calcium, Fluo-8 fluorescence;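 active = inhibition above that plate's mean sample inhibition plus 3 SD, cut at about 26% in these data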
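Test system: untransfected parental CHO cell line. Compound: one dose, 5.6 µM nominal. Detection: intracellular calcium via Fluo-8 no-wash fluorescent dye. Measure: % inhibition. Benchmarks: ATP-challenged DMSO wells low, unchallenged DMSO wells high.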
TAAR1 antagonist: human TAAR1 antagonism. Q96RJ0. inhibition, % at 3 µM. 360,000 compounds, 1.5% hits. CHO RD-HGA16 TAAR1, Fluo-8 calcium fluorescence, antagonist;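 active = inhibition above a per-plate cutoff, the mean inhibition of test compounds on that plate plus 3 SD, cut at about 49% in these data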
Target sequence (Q96RJ0 whole entry, looked up): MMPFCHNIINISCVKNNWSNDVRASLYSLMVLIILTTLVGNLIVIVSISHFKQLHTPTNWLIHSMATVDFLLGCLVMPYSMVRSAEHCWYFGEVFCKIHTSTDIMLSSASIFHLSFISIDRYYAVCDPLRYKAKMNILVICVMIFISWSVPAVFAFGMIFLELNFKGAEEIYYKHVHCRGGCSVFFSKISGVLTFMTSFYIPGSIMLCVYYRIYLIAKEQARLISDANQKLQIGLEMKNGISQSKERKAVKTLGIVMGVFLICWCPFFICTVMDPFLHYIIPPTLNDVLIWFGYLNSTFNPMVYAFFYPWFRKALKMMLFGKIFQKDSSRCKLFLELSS
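Assay system: RD-HGA16 CHO cells with stable hTAAR1 and Gα16 / Reagent: EC80 β-phenethylamine stimulus / Doses: 3 µM, single point / Timing: dye loading 75 min at 37 °C, then 30 min room temperature / Measured by: Fluo-8 intracellular calcium dye fluorescence, real-time kinetic reads / Controls: vehicle wells and EC80 agonist wells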
OX1R antag-1: antagonists of human orexin 1 receptor (OX1R); O43613; AID 485270; inhibition, % at 6.6 µM; 330,000 compounds, 1.8% hits; OX1R-expressing cells, FRET antagonist read-out; in the data active = inhibition mostly above about 38%, no sharp cut-off; inactive = mostly below about 40%
OX1R antag-2: human HCRTR1 antagonism; O43613; CHO/OX1R cells, Fluo-8 calcium fluorescence, orexin A; inhibition, % at 5 µM; 330,000 compounds, 0.43% hits; AID 434989;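 active = inhibition above its plate's threshold, mean inhibition of all tested compounds on the plate plus 3 SD, cut at about 37% in these data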
TAAR1 agonist: agonists of human TAAR1. CHO RD-HGA16 TAAR1, Fluo-8 calcium fluorescence; vehicle wells 0%, saturating PEA agonist 100%. activation, % at 3 µM. 360,000 compounds, 0.99% hits. AID 624467;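 active = activation above the mean activation of all test compounds in the run plus 3 SD, cut at about 38% in these data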
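Benchmarks: low control DMSO, high control PEA (EC100); System: CHO RD-HGA16 cells carrying human TAAR1 plus Gα16; Detection: Fluo-8 fluorescence, 5 s baseline then 140 s kinetic read; Schedule: 17-24 h plating, Fluo-8 75 min 37 °C, 30 min RT; Read-out basis: % activation from peak over basal fluorescence ratio, DMSO-to-PEA scaled.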
TAAR1 nonsel count: counter-screen for TAAR1 antagonists: nonselective antagonists; 2,400 compounds, 77% hits; counterscreen cell line, calcium fluorescence, antagonist mode; shares compounds with TAAR1 antagonist; inhibition, % at 3 µM; in the data active = inhibition above about 22%;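 note: CHO-Ga16 host cells stimulated with ATP at an EC80 level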
TAAR1 antag conf: confirmation of human TAAR1 antagonists; shares compounds with TAAR1 antagonist; TAAR1-expressing cells, fluorescence antagonist read-out; inhibition, % at 3 µM; 2,400 compounds, 40% hits; AID 651785; in the data active = inhibition above about 49%;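 note: CHO-Ga16 host cells challenged with agonist PEA near its EC80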
Ga16 ag counter: nonselective Ga16 agonism, counter-screen | activation, % at 3 µM | 2,400 compounds, 18% hits | Ga16-expressing cells, calcium fluorescence, agonist counterscreen | shares compounds with TAAR1 antagonist; in the data active = activation above about 12%
TAAR1 ag count: counter-screen for human TAAR1 antagonists: TAAR1 agonists | 2,400 compounds, 2% hits | activation, % at 3 µM | shares compounds with TAAR1 antagonist | hTAAR1 cell line, fluorescence activation, agonist mode; in the data active = activation above about 37%;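 note: CHO cells stably expressing TAAR1 with calcium dye readout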
A number is an active result; - = inactive; . = no result given; ! = a repeat was not active. A selection: hits, their analogues and other compounds. The true share with any hit is near 4.6%.

SMILES	GPR7 antagonist	CHO parental Ca	TAAR1 antagonist	OX1R antag-1	OX1R antag-2	TAAR1 agonist	TAAR1 nonsel count	TAAR1 antag conf	Ga16 ag counter	TAAR1 ag count
CCN=C(NCC)SC1CC(=O)N(c2cccc(OCC)c2)C1=O (stereo not drawn)	-	-	71	-	-	-	26	50	-	-
NS(=O)(=O)c1ccc(CNC(=O)c2cc(-c3cccs3)nc3ccccc23)cc1	-	-	69	-	-	-	36	51	-	-
COCc1cn(CC(C)n2c(=O)c3ccccc3n2Cc2cc(C(C)C)no2)nn1 (stereo not drawn)	.	.	-	.	.	-	.	.	.	.
CSc1cccc(NC(=O)C2CCN(S(=O)(=O)c3ccc(F)cc3)CC2)c1	-	-	-	-	-	-	.	.	.	.
O=C(Cn1nc(C(=O)O)c2ccccc2c1=O)Nc1cccc(S(=O)(=O)N2CCCC2)c1	.	.	-	.	.	-	.	.	.	.
O=C(CNc1ccccc1F)Nc1cc(S(=O)(=O)N2CCCCC2)ccc1Cl	.	-	-	-	-	-	.	.	.	.
O=C(c1ccc(Cl)c(NC2=NC3CS(=O)(=O)CC3S2)c1)N1CCN(c2ccccc2)CC1 (stereo not drawn)	-	-	-	-	-	-	.	.	.	.
O=C(Cc1cccs1)NNC(=O)c1ccccc1Cl	.	-	-	-	-	-	.	.	.	.
COc1ccc(-c2sc3ccccc3c2-c2ccc(O)cc2)cc1	.	-	-	-	-	-	.	.	.	.
COCCNc1nc(NCc2ccc(C(C)C)cc2)c2sccc2n1	.	.	-	.	.	-	.	.	.	.
CC(C)(C)N1C(=O)c2ccc(C(=O)Nc3nccs3)cc2C1=O	-	-	49	-	-	-	-	-	-	-
C=CCn1c(=NC(=O)c2cccc(N3C(=O)CCC3=O)c2)sc2cccc(OC)c21	-	-	74	-	-	-	27	52	-	-
COc1ccc(N(CC(=O)NCCSc2ccccn2)S(=O)(=O)c2ccccc2)c(OC)c1	-	-	50	46	-	-	27	-	-	-
CCOC(=O)C1=C(COC(=O)c2cc([N+](=O)[O-])ccc2Cl)NC(=O)NC1C (stereo not drawn)	.	.	-	.	.	-	.	.	.	.
COCCCNC(=O)/C(C#N)=C/c1c(N2CCN(c3ccccc3)CC2)nc2c(C)cccn2c1=O	-	-	50	-	-	-	-	-	-	-
COc1ccc(C2(C)NC(=O)N(CC(=O)Nc3cccnc3Cl)C2=O)cc1 (stereo not drawn)	-	-	-	-	-	-	.	.	.	.
CC(C)(C)OC(=O)N[C@@H]1C=CC(=O)C1	.	.	-	.	.	-	.	.	.	.
CCCc1nnc2c(N(C)S(=O)(=O)c3ccc(C)cc3)nc3ccccc3n12	-	-	-	-	-	-	.	.	.	.
Oc1ccccc1N1CCN(C(=S)Nc2ccc(SC(F)F)cc2)CC1	-	-	83	-	-	-	42	55	14	-
COc1ccc(C2=NOC(Cn3nc(C(=O)NCc4cccs4)cc3-c3ccccc3)C2)cc1 (stereo not drawn)	.	-	77	-	-	-	40	51	-	-
COC(=O)CCCC[C@@H]1O[C@H](CCc2ccccc2)CC2=C1C(=O)OC(C)(C)O2	.	.	61	.	.	-	26	50	-	-
Cc1cc([N+](=O)[O-])ccc1NC(=O)Nc1ccccc1F	-	-	-	-	-	-	.	.	.	.
CCc1cc2c(nc1CC)CCCN2CCOC	.	.	-	.	.	-	.	.	.	.
Nc1ncnc2nc(SCCOc3ccc(Cl)cc3)[nH]c12	-	-	-	-	-	-	.	.	.	.
Cc1ccc(S(=O)(=O)NC(CC(C)C)C(=O)Oc2ccc3c4c(c(=O)oc3c2)CCC4)cc1 (stereo not drawn)	-	-	67	-	-	-	26	-	-	-
SMILES	GPR7 antagonist	CHO parental Ca	TAAR1 antagonist	OX1R antag-1	OX1R antag-2	TAAR1 agonist	TAAR1 nonsel count	TAAR1 antag conf	Ga16 ag counter	TAAR1 ag count
Cc1cc(C(=O)COC(=O)c2nccnc2N)c(C)n1C	-	-	105	-	-	-	-	-	-	-
CC1(C)Oc2cc3oc(=O)ccc3c3c2C2C1CCC(C)(O3)C2O (stereo not drawn)	.	.	-	.	.	-	.	.	.	.
COc1ccccc1N1CCN(C(=O)/C=C/c2ccccc2)CC1	-	-	105.1	-	-	-	-	-	-	-
O=C(/C=C/c1ccccc1)Nc1cccc(C(=O)NCCCc2ccccc2)c1	.	.	77	.	.	-	35	50	-	-
O=C(N/N=C/c1cccc(OC(=O)c2ccccc2Cl)c1)c1cccnc1	-	-	54	-	-	-	-	-	-	-
CN(C)S(=O)(=O)c1cccc(COC(=O)CNC(=O)c2ccc(Br)o2)c1	.	.	-	.	.	-	.	.	.	.
OCCNc1nc(Nc2cc(Cl)ccc2OC2CCCC2)nc(N2CCCC2)n1	.	-	49	-	-	-	22	-	-	-
O=C(NCCN1CCOCC1)c1ccc(/C=C2\Sc3ccccc3N(Cc3ccccc3F)C2=O)cc1	-	-	69	-	-	-	34	50	13	-
COc1cc(-c2[nH]nc3c2C(c2ccoc2)C(C#N)=C(N)O3)cc(OC)c1OC (stereo not drawn)	-	-	74	-	-	-	34	57	-	-
CCOc1ccc(/C=C2\SC(=S)N(NS(=O)(=O)c3ccc(C)cc3)C2=O)cc1OC	-	-	74.9	-	-	-	28.9	50.7	-	-
C=CCn1c(=S)[nH]c2cc(C(=O)Nc3ccc(F)cc3)ccc2c1=O	-	-	62	-	-	-	35	-	15	-
O=C(N/N=C/c1ccc(-c2ccccc2[N+](=O)[O-])o1)c1cccnc1	-	-	-	-	-	-	.	.	.	.
O=C(NNC(=S)NC(=O)c1ccc(F)cc1)c1ccncc1	.	-	-	-	-	-	.	.	.	.
COc1ccc(CCNCC(O)c2ccccc2)cc1 (stereo not drawn)	-	-	-	-	-	-	.	.	.	.
CCOC(=O)C1=C[C@@H](CC)N(S(=O)(=O)c2ccc([N+](=O)[O-])cc2)[C@H]1c1ccccc1	.	.	72	.	.	-	30	-	-	-
O=C(NCCc1ccc(F)cc1)c1cccc(NC(=O)c2ccccc2)c1	-	-	61	-	-	-	33	51	-	-
